Reference: ChEMBL document CHEMBL3272077, “11,12-Secoprostaglandins. 2. N-acyl-N-alkyl-7-aminoheptanoic acids” (1977)

Tests used:
Mus musculus [1] = organism: Mus musculus; assay: Stimulation of prostanoid receptor-mediated cAMP accumulation in Charles River CD-1 mouse ovary at 25 ug/ml after 30 mins relative to control; type: tissue-based; settings: Female gonad
Summary of the method: (§1)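 Mouse ovaries incubated 1 h at 37 °C with shaking to build an intracellular ATP-14C pool. Then 0.2 ml 0.05 M theophylline in 0.15 M NaCl and test compound in Me2SO were added, followed by 30 min at 37 °C. Stopped with 10% trichloroacetic acid and homogenized. cAMP-14C was isolated from the supernatant ending with paper chromatography. Result is fold increase, treated over untreated ovaries.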

Mus musculus [2] = organism: Mus musculus; assay: Stimulation of prostanoid receptor-mediated cAMP accumulation in Charles River CD-1 mouse ovary at 100 ug/ml after 30 mins relative to control; type: tissue-based; settings: Female gonad; summary of the method: as §1
Mus musculus [3] = organism: Mus musculus; assay: Stimulation of prostanoid receptor-mediated cAMP accumulation in Charles River CD-1 mouse ovary at 10 ug/ml after 30 mins relative to control; type: tissue-based; settings: Female gonad; summary of the method: as §1
Mus musculus [4] = organism: Mus musculus; assay: Stimulation of prostanoid receptor-mediated cAMP accumulation in Charles River CD-1 mouse ovary at 1 ug/ml after 30 mins relative to control; type: tissue-based; settings: Female gonad; summary of the method: as §1
Mus musculus [5] = organism: Mus musculus; assay: Stimulation of prostanoid receptor-mediated cAMP accumulation in Charles River CD-1 mouse ovary at 0.05 ug/ml after 30 mins relative to control; type: tissue-based; settings: Female gonad; summary of the method: as §1
Mus musculus [6] = organism: Mus musculus; assay: Stimulation of prostanoid receptor-mediated cAMP accumulation in Charles River CD-1 mouse ovary at 0.1 ug/ml after 30 mins relative to control; type: tissue-based; settings: Female gonad; summary of the method: as §1
Canis familiaris = assay: Increase in renal blood flow in anesthetized dog at 0.25 mg/kg/min infused into thoracic aorta (reference value: 188 ml/min); type: functional, Canis lupus familiaris

SMILES | fold change (FC) (Mus musculus [1]) | fold change (FC) (Mus musculus [2]) | fold change (FC) (Mus musculus [3]) | fold change (FC) (Mus musculus [4]) | fold change (FC) (Mus musculus [5]) | fold change (FC) (Mus musculus [6]) | Activity (Canis familiaris)
CCCCCCCCC(C)N(CCCCCCC(=O)O)C(C)=O (stereo not drawn) | 3 | 4 | – | – | – | – | –
CCCCC[C@H](O)CC[C@H]1CCC(=O)[C@@H]1CCCCCCC(=O)O | 26 | – | 25 | 10 | – | – | –
CCCCCC(O)CCCC(CCCCCCC(=O)O)C(C)=O (stereo not drawn) | 14 | 23 | 11 | 2 | – | – | –
CCCCCC(O)CCCN(CCCCCCC(=O)O)C(N)=S (stereo not drawn) | 16 | 26 | 4 | – | – | – | –
CCCCCC(C)(O)CCCN(CCCCCCC(=O)O)C(N)=O (stereo not drawn) | 8 | 22 | 3 | – | – | – | –
CCCCCC(O)CCCN(C#N)CCCCCCC(=O)O (stereo not drawn) | 18 | 31 | 4 | – | – | – | –
CCCCC[C@H](O)/C=C/[C@H]1[C@H](O)CC(=O)[C@@H]1CCCCCCC(=O)O | – | – | – | 54 | 29 | 25 | –
CCCCCCCCC(c1ccccc1)N(CCCCCCC(=O)O)C(C)=O (stereo not drawn) | 1 | 1 | – | – | – | – | –
CCCCCC(O)CCCN(CCCCCCC(=O)O)C(C)=O (stereo not drawn) | 17 | 17 | 10 | – | – | – | –
CCCCCC(O)CCCN(CCCCCCC(=O)[O-])C(N)=O.[Na+] (stereo not drawn) | 43 | 40 | 23 | 2 | – | – | 258 mL/min
C=CC(=O)N(CCCCCCCCC)CCCCCCC(=O)O | 7 | 11 | 2 | – | – | – | –
CCCCCCCCC(C)N(CCCCCCC(=O)O)C(N)=O (stereo not drawn) | 16 | 17 | 9 | – | – | – | –
CCCCCC(O)/C=C/CN(CCCCCCC(=O)O)C(N)=O (stereo not drawn) | 19 | 26 | 14 | – | – | – | –
CCCCCCCCCN(CCCCCCC(=O)O)C(N)=O | 16 | 25 | 15 | – | – | – | –
